From ChEMBL document CHEMBL4513216, “Probing the Open Global Health Chemical Diversity Library for Multistage-Active Starting Points for Next-Generation Antimalarials” (ACS Infect Dis, 2020)

Test: Toxicity liver stage against HepG2, at 10uM
Type: cell-based
Parameters: test concentration 10 uM, cell line HepG2-A16-CD81EGFP
Settings: human, HepG2-A16-CD81EGFP cells; read-out: INHIBITION
Outline: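 Uninfected HepG2-A16-CD81EGFP cells, 3 × 10^3 per well, 1536-well, plated on prespotted compound at 10 μM final, parasite-free screening media added to match infected plates; puromycin 10 μM positive, DMSO 0.5% negative; run in parallel with 48 h PbLuc assay at 37 °C, 5% CO2; viability by CellTiter-Glo luminescence, normalized to controls.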

| Compound | cytotoxicity at 10 µM [%] |
| --- | --- |
| CN1C(=O)C2(CCN(C(=O)c3ccccc3)CC2)c2cc(F)ccc21 | -106 |
| c1cc(-c2c[nH]nc2C2CCCCC2)nc(N2CCCCCC2)n1 | 8.07 |
| COc1ccccc1CC(=O)N1CCC(NCc2ccncc2)CC1 | -9.69 |
| c1cc(CN2C[C@H](OCC3CCOCC3)[C@H]3COC[C@H]32)co1 | -4.8 |
| Cc1nccn1-c1cccc(C2CCCN2)n1 (configuration not stated) | 10.6 |
| COc1ccc(Cl)cc1NC(=O)CCC1CCCN(Cc2ncon2)C1 (configuration not stated) | -4.18 |
| CC(C)N1CCOC[C@H]1c1nc(C(C)(C)C)c[nH]1 | -1.99 |
| c1cc(C2CC2)n2cnc(C3CN(Cc4ccncc4)CCO3)c2c1 (configuration not stated) | 6.59 |
| O=C(NC1CC1)C1CCN(c2cccc(C(F)(F)F)n2)CC1 | 5.17 |
| CC1CN(Cc2ccc(-n3cccn3)cc2)CCO1 (configuration not stated) | -7.18 |
| Cc1cc(CN2CCc3nc(C(C)C)nc(O)c3CC2)c(C)s1 | -0.782 |
| Cc1nn(C)c(C)c1C1CCCN1CCOc1ccccc1C#N (configuration not stated) | 8.13 |
| CC(C)CN1CCC(NC(=O)c2ccc(Cl)cc2Cl)CC1 | -8.33 |
| CCOc1ccc(NC2CCN(C3CC3)C2=O)cn1 (configuration not stated) | -0.387 |
| COc1cc(-c2nc(N)n[nH]2)cc(OC)c1OC | -10.2 |
| Cn1cc(C(C)(O)CNc2ccccn2)cn1 (configuration not stated) | -43.6 |
| COCCN1CCN(C(=O)c2ccc(C)cc2OC)[C@H]2CS(=O)(=O)C[C@H]21 | -3.81 |
| COc1ccc(CN2C[C@H](OCC3CCOCC3)[C@H]3COC[C@H]32)cc1 | -9.78 |
| COc1ccc(CNC(=O)N2CCC(Cc3cnn(C)c3)C2)cc1C (configuration not stated) | -9.52 |
| Cc1nc(N2C[C@H]3CNC[C@H]3C2)c2sccc2n1 | 9.26 |
| O=C(NCc1cccs1)C1CNCC12CCOCC2 (configuration not stated) | -5.43 |
| CC(=O)N1CCCC1c1ccnc(Nc2cncnc2)n1 (configuration not stated) | -25.6 |
| CN1CC2(CCN(Cc3cccnc3)CC2)c2cc(F)ccc21 | 14 |

| Compound | cytotoxicity at 10 µM [%] |
| --- | --- |
| O=C(CN1CCN(CC2CCOc3ccccc3C2)CC1)N1CCCC1 (configuration not stated) | -4.02 |
| Cc1cc(C(=O)NCC(C)N2CCc3ccccc32)on1 (configuration not stated) | -22.8 |
| CCCc1nc(N[C@H]2COC[C@@H]2N2CCCC2)c2cnn(C)c2n1 | -6.56 |
| CCC(CO)NC(=O)Nc1cc(F)ccc1Br (configuration not stated) | 11.9 |
| CC(C)c1nnc(NC(=O)N2CCCC2c2ccncc2)s1 (configuration not stated) | 5.6 |
| CC(Cn1cccn1)NCC(=O)NC1CCOCC1 (configuration not stated) | 2.51 |
| c1csc(CCNc2nc(-c3ccncc3)nc3c2CCNCC3)c1 | -165 |
| Cc1cccc(CN2CC[C@H]3C[C@H](C)O[C@@H]3C2)n1 | -78.6 |
| COCc1nc(N2CCC(CCO)CC2)c2cnn(C)c2n1 | 1.22 |
| COc1cc(-c2n[nH]c(CN)n2)cc(OC)c1OC | 2.45 |
| COC[C@]1(O)CCN(C2CCN(c3ccc(OC)cc3)CC2)CC1(C)C | -3.17 |
| CN(Cc1cn[nH]c1-c1ccc(F)cc1)C(=O)CCC1CC1 | 9.12 |
| COc1ccc(C(=O)N2C[C@@H](c3ccccc3)[C@@H]3NCCCC[C@@H]32)cc1 | -23.3 |
| CNc1nc(CN2C[C@@H](NC(C)=O)[C@H](c3ccc(C)o3)C2)cs1 | -42.4 |
| COc1ccc2c(=O)n(CC3CC3)ccc2c1OC | 12.8 |
| Cc1nn(C)c(C)c1C1COCCN1c1ncncc1Br (configuration not stated) | -8.9 |
| Cc1nn(C)c(N(C)C)c1CNCc1cccc(CN(C)C(C)C)c1 | 11.4 |
| COCc1nc(C(=O)N2CCCC2c2c(C)nn(C)c2C)cs1 (configuration not stated) | -4.74 |
| CC1CCN(CCNC(=O)c2ccn(-c3ccc(F)cc3)n2)CC1 | -15.6 |
| COCCN1CCOCC2(CCCN(Cc3ccc(C)o3)C2)C1 (configuration not stated) | -5.58 |
| Cc1cc(NC(=O)N(Cc2ccc(C#N)cc2)C(C)C)no1 | -17 |
| CC(C)CC(=O)N1CC[C@@H]2CN(Cc3cccnc3)S(=O)(=O)[C@@H]2CC1 | -103 |
| O=C(NCCc1cc(N2CCOCC2)nc(NC2CC2)n1)C1CCCO1 (configuration not stated) | 2.61 |

| Compound | cytotoxicity at 10 µM [%] |
| --- | --- |
| CC(CCN1CCn2nc(CNC(=O)N(C)C)cc2C1)c1ccccc1 (configuration not stated) | -11.8 |
| N#CCCN(Cc1cccnc1)C(=O)c1ccc(OCC2CC2)cc1 | -8.17 |
| O=C1CC(c2ccccc2)C2(CCN(C(=O)c3ccncc3F)CC2)N1 (configuration not stated) | -76.9 |
| COCC(=O)N1CCC2(CC(C(=O)NCc3cccnc3)=NO2)C1 (configuration not stated) | -1.34 |
| CCOc1cccc(C2CC(=O)NCc3nc(N4CCCC4)sc32)c1 (configuration not stated) | -2.53 |
| CC1CCN(C(=O)c2sccc2-n2cnnn2)CC1 | 9.33 |
| NC(=O)CCC1CCCN(c2ccc3ccc(F)cc3n2)C1 (configuration not stated) | -0.386 |
| CC(=O)N1Cc2ccccc2C[C@H]1C(=O)N(C)CCc1ccccn1 | -3.27 |
| CCN1CCN(C(C)CNC(=O)Nc2cnn(CC)c2)CC1 (configuration not stated) | -12.9 |
| CC1CN(Cc2noc(C3CC3)n2)CCN1Cc1nccn1C (configuration not stated) | -10 |
| CCCn1ccnc1CN1CCN(C2CCOCC2)CC(C(N)=O)C1 (configuration not stated) | -24.4 |
| Cn1ncc2c(N3CCS(=O)(=O)CC3)nc(C3CCCC3)nc21 | -1.31 |
| CN(C)c1ncnc2c1CCN(S(=O)(=O)c1cccc3nsnc13)C2 | 4.01 |
| COc1ccccc1N1CCC(CNS(=O)(=O)c2cccc(C#N)c2)C1 (configuration not stated) | -4.13 |
| Cc1nc(S(=O)(=O)N2CCc3[nH]nc(CCC(C)C)c3C2)cn1C | 10.2 |
| CN1CCN(C2COC3(CCN(Cc4ccc(F)cc4)CC3)C2)CC1 (configuration not stated) | -97.4 |
| COc1ccc(-c2nc3c([nH]2)CCNC3)c(OC)c1OC | 0.786 |
| CCN1CCn2c(C)cnc2C12CCN(C(=O)Cc1ccccc1)CC2 | 4.59 |
| O=C1CC(c2ccc3c(c2)OCO3)c2cn[nH]c2N1 (configuration not stated) | 13.3 |
| Cc1n[nH]c(C)c1C1COCCN1C(=O)c1cccc(F)c1F (configuration not stated) | -8.45 |
| N#CCC(=O)NCc1nnc2n1CCN(Cc1cccs1)C2 | -136 |
| O=C(c1ccncc1F)N1CCN(CC2CC2)c2ncccc2C1 | 6.48 |
| COc1cc(-c2nccn2CCn2cccn2)cc2c1OCO2 | -3.81 |

| Compound | cytotoxicity at 10 µM [%] |
| --- | --- |
| CCC[C@H]1CN(S(=O)(=O)c2cc(C)ccc2C)C[C@@H]1N | 10.3 |
| CCN(Cc1cnn(C)c1)S(=O)(=O)c1ccc(NC(=O)C(C)(C)C)cc1 | 0.165 |
| Cc1nccn1-c1ccc(C(=O)NCC(F)(F)F)nn1 | -2.35 |
| CC(NCc1ccc(-c2ccc(Cl)cc2)o1)c1nnc2n1CCC2 (configuration not stated) | -2.04 |
| CCn1ncc(Nc2[nH]cnc3nc(C)nc2-3)c1C | 3.26 |
| Cc1nn(CCO)c(C)c1CNC1CCc2c(Cl)cccc21 (configuration not stated) | -6.34 |
| CN1CCN(C2CCN(Cc3nc(-c4ccoc4)no3)CC2)C1=O | -2.83 |
| CS(=O)(=O)CCN1CCC(=Cc2ccccc2)CC1 | -2.99 |
| COCCN(Cc1ccoc1)C(=O)c1cccnc1SC | 12.4 |
| CN1C[C@@H](F)[C@@H](OCc2nc3ccccc3[nH]2)C1 | 5.34 |
| CCc1ncc2c(n1)CN(c1cc(NCCO)nc(N)n1)C2 | -4.49 |
| Cc1cc(CN2C[C@@H]3COC[C@]3(CN(C)C)C2)no1 | 4.81 |
| CCN(CC1CCCO1)C(=O)Nc1cc(C(=O)OC)ccc1F (configuration not stated) | -4.77 |
| Cc1oc(C(=O)O)cc1S(=O)(=O)Nc1cccc(Cl)c1F | -5.99 |
| Cc1nc(CN2CCOC(c3ccc(Cl)cc3)C2)oc1C (configuration not stated) | -10.1 |
| CCC(Nc1nc(CCN)nc2ccccc12)c1cc(C)ccn1 (configuration not stated) | -12.9 |
| Cc1cnn(CCCn2ncc(N3CCC(CN)C3)cc2=O)c1 (configuration not stated) | -48.2 |
| CCOC1Sc2nnc(C)n2N=C1c1ccc(F)cc1 (configuration not stated) | 4.48 |
| O=C(NCCc1ccccn1)C1=NN(c2ccccc2)C(=O)CN1 | -1.96 |
| FC(F)(F)COc1ccc(CSCc2ccon2)cn1 | -4.52 |
| CCN(Cc1cnn(C)c1)S(=O)(=O)c1ccc(NC(C)=O)cc1 | 3.59 |
| O=C(NCCN1CCOCC1)c1nc(-c2ccc3[nH]ccc3c2)no1 | -7.53 |
| Cc1ccc2nc(C(=O)N3CCC(CCn4cccn4)CC3)cn2c1 | -18.3 |

| Compound | cytotoxicity at 10 µM [%] |
| --- | --- |
| CCc1n[nH]c(C2CN(C(=O)c3ccc4c(c3)CCC4)CCO2)n1 (configuration not stated) | -13.1 |
| Cc1cc(-c2nccs2)nc(C2CCN(Cc3ccc(F)cc3)CC2)n1 | 6.54 |
| CCOCC1(CNCc2cc(O)c3cc(C)ccc3n2)CC1 | -9.19 |
| Cc1nc(CNC(=O)NC(C)c2ccc3c(c2)OCCO3)cs1 (configuration not stated) | -2.61 |
| Cc1c(I)cccc1C(=O)NCc1nnc[nH]1 | -2.86 |
| CN1CCOC(CNC(=O)CCc2cc(F)ccc2F)C1 (configuration not stated) | 2.32 |
| Cc1ccc(C(=O)N2CC[C@@H]3CN(C4CCOCC4)CCO[C@@H]3C2)o1 | -121 |
| c1coc(-c2nc3c(c(NCc4n[nH]c5c4CCC5)n2)CCNCC3)c1 | -3.36 |
| CN(C)Cc1nnc(C(=O)N(C)Cc2ccc(F)cc2)o1 | 0.624 |
| CC(C)c1nc(CN2CCCC(O)C2)cs1 (configuration not stated) | -7.13 |
| CCCC(NC(=O)c1occc1C)c1nnn[nH]1 (configuration not stated) | -9.36 |
| CC1CN(C(=O)CCc2cc(Br)cs2)CCO1 (configuration not stated) | -8.48 |
| CS(=O)(=O)N1CCN(c2ccnc(N3CCCC3)n2)CC1 | -1.26 |
| COC(=O)c1ccc(NCc2csc(C)n2)cc1Cl | -5.08 |
| CCc1ccc(C(=O)NCc2cccc(S(=O)(=O)NC)c2)o1 | -2.31 |
| Cc1cccnc1CN1CCCCC1c1ccn2ccnc2n1 (configuration not stated) | 0.498 |
| CN(Cc1cccc(CCN)c1)Cc1cccc2ncccc12 | 7.82 |
| CC(C)Oc1cccc(CN2CCC(c3n[nH]c4ncccc34)CC2)c1 | -6.15 |
| Cc1ccc(-c2nc(CN3CCN(S(=O)(=O)N(C)C)CC3)cs2)o1 | 6.81 |
| CC(C)C(=O)NC1CCCN(C(=O)c2ccccc2O)C1 (configuration not stated) | -2.55 |
